5 compounds from ChEMBL document CHEMBL1157082, “Sesquiterpenes from Oplopanax horridus” (J Nat Prod, 2010) can be followed below.

Data set [1] has as its system Vero. The data set is described as follows: Cytotoxicity against african green monkey Vero cells. The format is cell-based. Conditions: chlorocebus sabaeus. A digest of the protocol:
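IC50 in Vero cells, run alongside the MIC assay. Test concentrations were at or below 1% of the maximum achievable stock concentration in DMSO.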

Data set [2] deals with Mycobacterium tuberculosis. The data set is described as follows: Antituberculosis activity against Mycobacterium tuberculosis Erdman by microplate alamar blue assay. Format: functional. A digest of the protocol: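 MIC read by microplate Alamar Blue assay against virulent M. tuberculosis Erdman (ATCC 35801). Rifampin served as positive control. Crude fractions were scored as percent inhibition at several concentrations, and pure isolates as MICs.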

For data set [3], the system named is Mycobacterium tuberculosis. As to the kind of experiment: Antituberculosis activity against Mycobacterium tuberculosis H37Ra by microplate alamar blue assay. The format is functional. (In general: The colour change of resazurin is a common sign of viable cells or microbes.)
Data set [4] can be described thus: Selectivity index, ratio of IC50 for african green monkey Vero cells to MIC for Mycobacterium tuberculosis Erdman. Format: functional.

Converted amounts (≈) assume the structure as drawn. Bounds are passed on as bounds.

The MIC is the smallest concentration in the dilution series that meets the test's criterion for growth inhibition. For `C=CC1(C)CC/C=C(/C)CCC(C(C)(C)O)O1` (stereo not given) [NEROPLOMACROL], in data set [1], the Activity entry is listed as “Non-toxic”. Further, the MIC in data set [2] was above 128 µg/mL.
For `C=C[C@@H](O)C#CC#C[C@@H](O)/C=C\CCCCCCC` [FALCARINDIOL], in that order: “Non-toxic” and 6.2 µg/mL (≈ 23.8 µM).
With `c1cc2c(cc1[C@H]1OC[C@H]3[C@@H]1CO[C@@H]3c1ccc3c(c1)OCO3)OCO2` [SESAMIN], the MIC in data set [3] was above 200 µg/mL.
On to `C=C[C@@](C)(O)CC[C@@H](O)[C@]1(C)CC[C@H](C(C)(C)O)O1` (relative stereo) [NEROPLOFUROL], for which, in data set [1], the Activity entry is on record as “Non-toxic”. The compound further came in with an MIC in data set [2] above 128 µg/mL.
On to `CCCCCCC/C=C\[C@H](O)C#CC#C[C@@H](O)CC` [OPLOPANDIOL], for which, in data set [1], the Activity result is “Non-toxic”. Moreover, 61.5 µg/mL (≈ 234 µM) was the least that counted as inhibitory in data set [2] (MIC). Further, in data set [4], the “Selectivity Index” value stood at 6.2.
